From ChEMBL document CHEMBL4390663, “Cationic biaryl 1,2,3-triazolyl peptidomimetic amphiphiles: synthesis, antibacterial evaluation and preliminary mechanism of action studies” (Eur J Med Chem, 2019)
Values after ≈ are worked out from the molar mass of the structure shown.

How the values were obtained:
Clostridioides difficile [1] = assay: Antibacterial activity against Clostridium difficile NSW132 RT027 incubated for 48 hrs by CLSI method; type: functional; details: NSW132 RT027, 48 h
In short: (§1)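 Broth microdilution per CLSI anaerobe method in pre-reduced (2-4 h) Brucella broth with haemin and vitamin K, 35 °C anaerobically for 48 h. Compounds from 5 mg/mL DMSO stocks, twofold dilutions in water mixed with double-strength broth; final 0.25–128 μg/mL. […] Triplicate; modal MIC read visually as lowest concentration inhibiting growth.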

Escherichia coli [2] = assay: Antibacterial activity against Escherichia coli ATCC 25922 incubated for 18 hrs by CLSI method; type: functional; details: ATCC 25922, 18 h
In short: (§2)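 Screen run by CO-ADD: mid-log cultures in cation-adjusted MHB, 5 × 10^5 CFU/mL, compounds at up to 32 μg/mL in 1:2 serial dilutions (8 steps), final DMSO ≤0.5%, duplicate. 37 °C for 18 h without shaking; OD600 read against media-only and untreated-bacteria references. MIC = lowest concentration giving ≥80% inhibition; colistin standard.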

Klebsiella pneumoniae = assay: Antibacterial activity against Klebsiella pneumoniae 700603 incubated for 18 hrs by CLSI method; type: functional; details: Klebsiella pneumoniae, 700603, 18 h; in short: as §2
Clostridioides difficile [3] = assay: Antibacterial activity against Clostridium difficile ATCC 700057 incubated for 48 hrs by CLSI method; type: functional; details: ATCC 700057, 48 h; in short: as §1
Pseudomonas aeruginosa = assay: Antimicrobial activity against Pseudomonas aeruginosa ATCC 27853 incubated for 18 hrs by CLSI method; type: functional; details: ATCC 27853, 18 h; in short: as §2
Staphylococcus aureus [4] = assay: Antimicrobial activity against Staphylococcus aureus ATCC 43300 incubated for 18 hrs by CLSI method; type: functional; details: ATCC 43300, 18 h
Streptococcus pneumoniae [5] = assay: Antibacterial activity against Streptococcus pneumoniae ATCC 49619 incubated for 24 hrs by CLSI method; type: functional; details: ATCC 49619, 24 h
In short: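 CLSI broth microdilution in MHB with 2.5% lysed horse blood, 5% CO2, 35 °C, 24 h. Compounds from 5 mg/mL DMSO stocks diluted in water plus double-strength broth; final 0.25–128 μg/mL. […] Triplicate; modal MIC read visually as lowest growth-inhibiting concentration.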

[6] = Haemolytic activity in sheep erythrocytes at 50 ug/ml incubated for 2 hrs under shaking condition relative to control; type: ADME, cell-based, Ovis aries, Erythrocyte; details: read-out: Activity
In short: (§3)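 Compounds in PBS mixed with washed sheep erythrocytes (2% final) at 5 or 50 μg/mL, rocked 2 h at 37 °C, centrifuged; supernatant absorbance at 540 nm. PBS-only value subtracted, then expressed relative to water lysis (100%). Triplicate, means reported.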

Staphylococcus aureus [7] = assay: Antimicrobial activity against Staphylococcus aureus ATCC 29213 incubated for 24 hrs by CLSI method; type: functional; details: ATCC 29213, 24 h
In short: (§4)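 Broth microdilution per CLSI aerobic guidance in Mueller Hinton broth, ambient air, 35 °C for 24 h. DMSO stocks were diluted in water, then serially diluted with double-strength broth inoculum added, for final 0.25–128 μg/mL. […] MIC was read visually as the lowest concentration inhibiting growth; the modal value of triplicates was recorded.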

Staphylococcus aureus [8] = assay: Antibacterial activity against methicillin-resistant Staphylococcus aureus NCTC 10442 incubated for 24 hrs by CLSI method; type: functional; details: NCTC 10442, 24 h; in short: as §4
Enterococcus faecalis [9] = assay: Antibacterial activity against Enterococcus faecalis ATCC 29212 incubated for 24 hrs by CLSI method; type: functional; details: ATCC 29212, 24 h
Acinetobacter baumannii = assay: Antimicrobial activity against Acinetobacter baumannii ATCC 19606 incubated for 18 hrs by CLSI method; type: functional; details: ATCC 19606 = CIP 70.34 = JCM 6841, 18 h; in short: as §2
[10] = Cytotoxicity against human HEK293 cells assessed as reduction in cell growth incubated for 20 hrs by resazurin dye-based fluorometric assay
In short: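 HEK293 cells, 5000 per well in DMEM + 10% FBS, exposed to compounds (top 32 μg/mL, 1:2 serial dilution ×8, ≤0.5% DMSO, duplicate) for 20 h at 37 °C, 5% CO2. Resazurin added (2.3 μg/mL final), 3 h further; fluorescence ex 560/em 590 nm. CC50 from sigmoidal dose-response fit against log concentration; tamoxifen standard.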

[11] = Haemolytic activity in sheep erythrocytes at 5 ug/ml incubated for 2 hrs under shaking condition relative to control; type: ADME, cell-based, Ovis aries, Erythrocyte; details: read-out: Activity; in short: as §3
Staphylococcus aureus [12] = assay: Induction of cytoplasmic membrane depolarization in Staphylococcus aureus ATCC 29213 at 32 ug/ml incubated for 30 mins by diSC35 staining based fluorescence assay relative to control; type: functional
In short: (§5)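 Mid-log cells (1.5 McFarland) loaded with 4 µM diSC3(5) in the dark at room temperature: S. aureus in PBS 30 min; E. coli in 5 mM HEPES/20 mM glucose pH 7.2 for 60 min, then 100 mM KCl and 0.5 mM EDTA. Baseline fluorescence (ex 620/em 670 nm) ~8 min, then compound added (final 32 µg/mL S. aureus, 64 µg/mL E. coli), tracked ~30 min.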

Escherichia coli [13] = assay: Induction of cytoplasmic membrane depolarization in Escherichia coli NCTC 10418 at 64 ug/ml incubated for 30 mins by diSC35 staining based fluorescence assay relative to control; type: functional; in short: as §5
Staphylococcus aureus [14] = assay: Induction of plasma membrane permeabilization in Staphylococcus aureus ATCC 29213 at 32 ug/ml measured for 30 mins by propidium iodide staining based fluorescence assay relative to control; type: functional
In short: (§6)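 Mid-log cells (1.5 McFarland) with 4 µM propidium iodide, dark, room temperature: S. aureus in PBS 30 min; E. coli in 5 mM HEPES/20 mM glucose pH 7.2 for 60 min, then 100 mM KCl and 0.5 mM EDTA. Fluorescence (ex 544/em 615 nm) read ~8 min baseline, then ~30 min after compound at 32 µg/mL final.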

Escherichia coli [15] = assay: Induction of plasma membrane permeabilization in Escherichia coli NCTC 10418 at 32 ug/ml measured for 30 mins by propidium iodide staining based fluorescence assay relative to control; type: functional; in short: as §6
Staphylococcus aureus [16] = assay: Antimicrobial activity against methicillin-resistant Staphylococcus aureus ATCC 43300 incubated for 18 hrs by CLSI method; type: functional; details: ATCC 43300, 18 h
Staphylococcus aureus [17] = assay: Antimicrobial activity against methicillin-resistant Staphylococcus aureus clinical isolate incubated for 18 hrs by CLSI method; type: functional
Staphylococcus aureus [18] = assay: Antimicrobial activity against glycopeptide intermediate susceptible Staphylococcus aureus NRS17 incubated for 18 hrs by CLSI method; type: functional; details: NRS17, 18 h
Staphylococcus aureus [19] = assay: Antimicrobial activity against glycopeptide intermediate susceptible/methicillin-resistant Staphylococcus aureus NRS1 incubated for 18 hrs by CLSI method; type: functional; details: NRS1, 18 h
Staphylococcus aureus [20] = assay: Antimicrobial activity against methicillin-resistant Staphylococcus aureus clinical isolate with reduced daptomycin susceptibility incubated for 18 hrs by CLSI method; type: functional
Staphylococcus aureus [21] = assay: Antimicrobial activity against vancomycin resistant Staphylococcus aureus NARSA VRS10 incubated for 18 hrs by CLSI method; type: functional; details: NARSA VRS10, 18 h
Streptococcus pneumoniae [22] = assay: Antibacterial activity against MDR Streptococcus pneumoniae ATCC 700677 incubated for 18 hrs by CLSI method; type: functional; details: ATCC 700677, 18 h
Enterococcus faecalis [23] = assay: Antimicrobial activity against vancomycin-resistant Enterococcus faecalis clinical isolate incubated for 18 hrs by CLSI method; type: functional

| SMILES | MIC (Clostridioides difficile [1]) [µg/mL] | MIC (Escherichia coli [2]) [µg/mL] | MIC (Klebsiella pneumoniae) [µg/mL] | MIC (Clostridioides difficile [3]) [µg/mL] | MIC (Pseudomonas aeruginosa) [µg/mL] | MIC (Staphylococcus aureus [4]) [µg/mL] | MIC (Streptococcus pneumoniae [5]) [µg/mL] | MIC (Staphylococcus aureus [7]) [µg/mL] | MIC (Staphylococcus aureus [8]) [µg/mL] | MIC (Enterococcus faecalis [9]) [µg/mL] | MIC (Acinetobacter baumannii) [µg/mL] | CC50 at 20 h [10] [µg/mL] | MIC (Staphylococcus aureus [16]) [µg/mL] | MIC (Staphylococcus aureus [17]) [µg/mL] | MIC (Staphylococcus aureus [18]) [µg/mL] | MIC (Staphylococcus aureus [19]) [µg/mL] | MIC (Staphylococcus aureus [20]) [µg/mL] | MIC (Staphylococcus aureus [21]) [µg/mL] | MIC (Streptococcus pneumoniae [22]) [µg/mL] | MIC (Enterococcus faecalis [23]) [µg/mL] | further results |
| --- | --- | --- | --- | --- | --- | --- | --- | --- | --- | --- | --- | --- | --- | --- | --- | --- | --- | --- | --- | --- | --- |
| CC(C)CCOc1ccccc1-c1ccccc1OCc1cn(C[C@@H](CCCCN)NC(=O)CCc2ccccc2)nn1.Cl | 16 | 32 | 32 | 8 | 32 | 16 | 8 | 8 | 4 | 8 | > 32 | 4.8 | – | – | – | – | – | – | – | – | hemolysis at 2 h, 50 ug/ml [6]: 101%; hemolysis at 2 h, 5 ug/ml [11]: 0.2%; Activity (Staphylococcus aureus [12]): 120 - 180%; Activity (Escherichia coli [13]): 460 - 900%; Activity (Staphylococcus aureus [14]): 600%; Activity (Escherichia coli [15]): 75% |
| CC(C)CCOc1ccc2ccccc2c1-c1c(OCc2cn(C[C@@H](CCCCN)NC(=O)[C@@H](CCCNC(=N)N)NC(=O)Cc3ccc4c(c3)OCO4)nn2)ccc2ccccc12.Cl.Cl | 32 | – | – | 8 | – | – | 4 | 4 | 4 | 4 | – | – | 2 | 4 | 4 | 2 to 4 | 4 | 4 | 2 | 2 | – |
| CC(C)CCOc1ccc2ccccc2c1-c1c(OCc2cn(C[C@@H](CCCCN)NC(=O)CCc3ccccc3)nn2)ccc2ccccc12.Cl | 32 | > 32 | > 32 | 32 | > 32 | 4 | 16 | 4 | 8 | 8 | > 32 | 3.5 | 2 to 4 | 16 | 8 | 8 to 16 | 8 | 8 | 8 | 4 | – |
| CN[C@H](CC(C)C)C(=O)N[C@H]1C(=O)N[C@@H](CC(N)=O)C(=O)N[C@H]2C(=O)N[C@H]3C(=O)N[C@H](C(=O)N[C@H](C(=O)O)c4cc(O)cc(O)c4-c4cc3ccc4O)[C@H](O)c3ccc(c(Cl)c3)Oc3cc2cc(c3O[C@@H]2O[C@H](CO)[C@@H](O)[C@H](O)[C@H]2O[C@H]2C[C@](C)(N)[C@H](O)[C@H](C)O2)Oc2ccc(cc2Cl)[C@H]1O [VANCOMYCIN] | 0.5 (≈ 0.345 µM) | – | – | 0.5 (≈ 0.345 µM) | – | – | 1 (≈ 0.69 µM) | – | – | – | – | – | – | – | 8 (≈ 5.52 µM) | 8 (≈ 5.52 µM) | – | – | 1 to 2 (≈ 0.69 to 1.38 µM) | > 32 | – |
